For orientation: IC50 means the concentration that gives 50% inhibition. For orientation: MIC means the least concentration at which growth counts as inhibited.

Data on 18 molecules can be found in ChEMBL document CHEMBL4831482 (Eur J Med Chem, 2021).

≈ marks a conversion by molar mass, not a printed value. Calls of active or inactive are those of the source. No cut-off for these calls is given here. Where a SMILES comes first, the peptide text is derived from it. The star is where a group is joined. Boc = CC(C)(C)OC(=O)*; NHBn = c1ccc(CN*)cc1

The subject of one data set is Vero. Put plainly: Cytotoxicity against African green monkey Vero cells assessed as reduction in cell viability incubated for 48 hrs by Neutral red assay. Type of data set: cell-based. Conditions: chlorocebus sabaeus. In outline:
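VERO monkey kidney cells seeded at 25,000 cells/well and incubated 24 h to confluency. Peptide added, then a further 48 h incubation. Viability read by neutral red uptake.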

A further data set relates to Cryptococcus neoformans. Put plainly: Antifungal activity against Cryptococcus neoformans ATCC 90113 assessed as inhibition of fungal growth by CLSI method. In kind it is functional, organism-based.
The next data set deals with Klebsiella pneumoniae. Briefly: Antibacterial activity against Klebsiella pneumoniae ATCC BAA1705 assessed as inhibition of bacterial growth by CLSI method. In kind it is functional, organism-based.
A further data set concerns Aspergillus fumigatus. Put plainly: Antifungal activity against Aspergillus fumigatus ATCC 1022 assessed as inhibition of fungal growth by CLSI method. Type of data set: functional, organism-based.
The test system of the next data set is Candida albicans. Put plainly: Antifungal activity against Candida albicans ATCC 10231 assessed as inhibition of fungal growth by CLSI method. Type of data set: functional, organism-based.
In another data set the test system is Pseudomonas aeruginosa. Briefly: Antibacterial activity against Pseudomonas aeruginosa ATCC 27853 assessed as inhibition of bacterial growth by CLSI method. Type of data set: functional, organism-based.
The next data set deals with Escherichia coli. Put plainly: Antibacterial activity against Escherichia coli ATCC 35218 assessed as inhibition of bacterial growth by CLSI method. In kind it is functional, organism-based.
In a further data set the test system is Staphylococcus aureus. Put plainly: Antibacterial activity against methicillin-resistant Staphylococcus aureus ATCC 33591 assessed as inhibition of bacterial growth by CLSI method. In kind it is functional, organism-based.
A further data set has as its system Enterococcus. Put plainly: Antibacterial activity against vancomycin resistant Enterococcus ATCC MP-1 assessed as inhibition of bacterial growth by CLSI method. In kind it is functional, organism-based.

Regarding `COC(=O)[C@H](CCCNC(=N)N)NC(=O)[C@H](Cc1c[nH]c2ccccc12)NC(=O)[C@@H](N)Cc1c[nH]c(-c2ccccc2)n1.Cl.Cl`, the Activity with Vero was above 10 µg/mL. Also, the IC50 in the data set on Cryptococcus neoformans came out at 9.23 µg/mL. The MIC in the data set with Cryptococcus neoformans is above 20 µg/mL. The outcome in the data set with Klebsiella pneumoniae, with Aspergillus fumigatus and with Candida albicans was inactive.
For the molecule `COC(=O)[C@H](CCCNC(=N)N)NC(=O)[C@H](Cc1c[nH]c2ccccc12)NC(=O)[C@H](Cc1c[nH]c(-c2ccc(C)cc2)n1)NC(=O)OC(C)(C)C`, the Activity in the data set on Vero was above 10 µg/mL. In addition, in the data set with Cryptococcus neoformans, the IC50 amounted to 7.66 µg/mL (≈ 10.9 µM). The MIC in the data set on Cryptococcus neoformans is above 20 µg/mL. The result with Klebsiella pneumoniae, in the data set with Aspergillus fumigatus and in the data set on Candida albicans was inactive.
For the molecule `Cl.Cl.N=C(N)NCCC[C@H](NC(=O)[C@H](Cc1c[nH]c2ccccc12)NC(=O)[C@@H](N)Cc1c[nH]cn1)C(=O)NCc1ccccc1` (H-His-Trp-Arg-NHBn), the Activity in the data set on Vero was above 10 µg/mL. Further, the IC50 in the data set on Cryptococcus neoformans worked out at 4.92 µg/mL. Moreover, in the data set with Cryptococcus neoformans, the MIC was 10 µg/mL. The outcome with Klebsiella pneumoniae, in the data set on Aspergillus fumigatus and with Candida albicans was inactive.
Turning to `CC(C)(C)OC(=O)N[C@@H](Cc1c[nH]c(-c2ccc(-c3ccccc3)cc2)n1)C(=O)N[C@@H](Cc1c[nH]c2ccccc12)C(=O)N[C@@H](CCCNC(=N)N)C(=O)NCc1ccccc1`, the Activity in the data set with Vero was above 10 µg/mL. Also, the IC50 in the data set with Pseudomonas aeruginosa was 19.8 µg/mL (≈ 23.6 µM); in the data set on Cryptococcus neoformans it was 2.15 µg/mL (≈ 2.56 µM); with Escherichia coli, above 20 µg/mL; with Staphylococcus aureus, 4.56 µg/mL (≈ 5.43 µM); with Enterococcus it was 8.82 µg/mL (≈ 10.5 µM). For the same molecule, the MIC with Cryptococcus neoformans worked out at 2.5 µg/mL (≈ 2.98 µM); in the data set with Staphylococcus aureus, 10 µg/mL (≈ 11.9 µM); in the data set on Enterococcus, 10 µg/mL (≈ 11.9 µM). The result with Klebsiella pneumoniae, in the data set with Aspergillus fumigatus and with Candida albicans was inactive.
For the molecule `Cc1ccc(-c2nc(C[C@H](NC(=O)OC(C)(C)C)C(=O)N[C@@H](Cc3c[nH]c4ccccc34)C(=O)N[C@@H](CCCNC(=N)N)C(=O)NCc3ccccc3)c[nH]2)cc1`, the Activity in the data set on Vero was above 10 µg/mL. Further, the IC50 in the data set with Pseudomonas aeruginosa was above 20 µg/mL; with Cryptococcus neoformans, 4.34 µg/mL (≈ 5.59 µM); with Escherichia coli, above 20 µg/mL; with Staphylococcus aureus it was 17.5 µg/mL (≈ 22.5 µM); in the data set with Enterococcus, above 20 µg/mL. The MIC with Cryptococcus neoformans came to 5 µg/mL (≈ 6.44 µM); in the data set on Staphylococcus aureus, 20 µg/mL (≈ 25.7 µM). Further, the result in the data set with Klebsiella pneumoniae, with Aspergillus fumigatus and in the data set with Candida albicans was inactive.
Regarding `CCc1ccc(-c2nc(C[C@H](N)C(=O)N[C@@H](Cc3c[nH]c4ccccc34)C(=O)N[C@@H](CCCNC(=N)N)C(=O)NCc3ccccc3)c[nH]2)cc1.Cl.Cl`, the Activity with Vero is above 10 µg/mL. Also, the IC50 with Pseudomonas aeruginosa is above 20 µg/mL; in the data set on Cryptococcus neoformans it was 2.26 µg/mL; in the data set with Escherichia coli, above 20 µg/mL; with Staphylococcus aureus it was 18.4 µg/mL; with Enterococcus, 13.5 µg/mL. Moreover, the results for the MIC with Cryptococcus neoformans, in the data set on Staphylococcus aureus and with Enterococcus were 10 µg/mL, 20 µg/mL and 20 µg/mL, respectively. For the same molecule, the result in the data set with Klebsiella pneumoniae, with Aspergillus fumigatus and in the data set with Candida albicans was inactive.
`Cc1ccc(-c2nc(C[C@H](N)C(=O)N[C@@H](Cc3c[nH]c4ccccc34)C(=O)N[C@@H](CCCNC(=N)N)C(=O)NCc3ccccc3)c[nH]2)cc1.Cl.Cl`: the Activity in the data set on Vero is above 10 µg/mL. For the same molecule, the IC50 with Cryptococcus neoformans amounted to 3.36 µg/mL. Besides, in the data set on Cryptococcus neoformans, the MIC came to 5 µg/mL. The result in the data set on Klebsiella pneumoniae, with Aspergillus fumigatus and in the data set on Candida albicans was inactive.
On to `CCCCc1ccc(-c2nc(C[C@H](NC(=O)OC(C)(C)C)C(=O)N[C@@H](Cc3c[nH]c4ccccc34)C(=O)N[C@@H](CCCNC(=N)N)C(=O)OC)c[nH]2)cc1`, for which the Activity in the data set on Vero is above 10 µg/mL. Moreover, the IC50 is above 20 µg/mL with Pseudomonas aeruginosa; 1.99 µg/mL (≈ 2.68 µM) with Cryptococcus neoformans; 17.9 µg/mL (≈ 24 µM) in the data set with Escherichia coli; 9.29 µg/mL (≈ 12.5 µM) with Staphylococcus aureus; 7.82 µg/mL (≈ 10.5 µM) in the data set with Enterococcus. Besides, the MIC with Cryptococcus neoformans was 2.5 µg/mL (≈ 3.36 µM); in the data set with Escherichia coli it was above 20 µg/mL; in the data set on Staphylococcus aureus it was 10 µg/mL (≈ 13.4 µM); in the data set on Enterococcus, 20 µg/mL (≈ 26.9 µM). The outcome in the data set with Klebsiella pneumoniae, in the data set on Aspergillus fumigatus and with Candida albicans was inactive.
As for `COC(=O)[C@H](CCCNC(=N)N)NC(=O)[C@H](Cc1c[nH]c2ccccc12)NC(=O)[C@H](Cc1c[nH]c(-c2ccccc2)n1)NC(=O)OC(C)(C)C`, the Activity in the data set with Vero was above 10 µg/mL. Moreover, the IC50 in the data set with Cryptococcus neoformans was found to be 8.85 µg/mL (≈ 12.9 µM). The MIC in the data set on Cryptococcus neoformans was above 20 µg/mL. Also, the result in the data set with Klebsiella pneumoniae, with Aspergillus fumigatus and in the data set with Candida albicans was inactive.
For the molecule `COC(=O)[C@H](CCCNC(=N)N)NC(=O)[C@H](Cc1c[nH]c2ccccc12)NC(=O)[C@H](Cc1c[nH]c(-c2ccc(-c3ccccc3)cc2)n1)NC(=O)OC(C)(C)C`, in the data set with Vero, the Activity was above 10 µg/mL. Moreover, the 50% inhibitory concentration (IC50) in the data set on Pseudomonas aeruginosa was above 20 µg/mL; in the data set with Cryptococcus neoformans, 8.06 µg/mL (≈ 10.6 µM); in the data set on Escherichia coli it was above 20 µg/mL; in the data set on Staphylococcus aureus it was 16.3 µg/mL (≈ 21.3 µM). The MIC in the data set with Cryptococcus neoformans and in the data set on Staphylococcus aureus was above 20 µg/mL throughout. Further, the result in the data set on Klebsiella pneumoniae, in the data set on Aspergillus fumigatus and in the data set on Candida albicans was inactive.
In the case of `COC(=O)[C@H](CCCNC(=N)N)NC(=O)[C@H](Cc1c[nH]c2ccccc12)NC(=O)[C@@H](N)Cc1c[nH]cn1.Cl.Cl` (H-His-Trp-Arg-OMe), the Activity in the data set on Vero was above 10 µg/mL. In addition, the IC50 in the data set with Cryptococcus neoformans was found to be 2.41 µg/mL. Moreover, in the data set on Cryptococcus neoformans, the minimal inhibitory concentration (MIC) came to 10 µg/mL. Also, the outcome in the data set on Klebsiella pneumoniae, with Aspergillus fumigatus and in the data set on Candida albicans was inactive.
Turning to `CCc1ccc(-c2nc(C[C@H](NC(=O)OC(C)(C)C)C(=O)N[C@@H](Cc3c[nH]c4ccccc34)C(=O)N[C@@H](CCCNC(=N)N)C(=O)OC)c[nH]2)cc1`, the Activity in the data set on Vero is above 10 µg/mL. Besides, in the data set with Cryptococcus neoformans, the IC50 was 9.66 µg/mL (≈ 13.5 µM). The minimum inhibitory concentration (MIC) with Cryptococcus neoformans is above 20 µg/mL. The result with Klebsiella pneumoniae, in the data set with Aspergillus fumigatus and in the data set on Candida albicans was inactive.
Consider `C[C@@H]1[C@H](O)[C@@H](C)/C=C/C=C/C=C/C=C/C=C/C=C/C=C/[C@H](O[C@@H]2O[C@H](C)[C@@H](O)[C@H](N)[C@@H]2O)C[C@@H]2O[C@](O)(C[C@@H](O)C[C@@H](O)[C@H](O)CC[C@@H](O)C[C@@H](O)CC(=O)O[C@H]1C)C[C@H](O)[C@H]2C(=O)O` [AMPHOTERICIN B], for which the MIC in the data set with Cryptococcus neoformans turned out to be 1.25 µg/mL (≈ 1.35 µM).
For the molecule `CCc1ccc(-c2nc(C[C@H](NC(=O)OC(C)(C)C)C(=O)N[C@@H](Cc3c[nH]c4ccccc34)C(=O)N[C@@H](CCCNC(=N)N)C(=O)NCc3ccccc3)c[nH]2)cc1`, in the data set on Vero, the Activity is above 10 µg/mL. For the same molecule, the 50% inhibitory concentration (IC50) was above 20 µg/mL in the data set on Pseudomonas aeruginosa; 1.5 µg/mL (≈ 1.9 µM) in the data set with Cryptococcus neoformans; above 20 µg/mL in the data set on Escherichia coli; 8.93 µg/mL (≈ 11.3 µM) in the data set with Staphylococcus aureus; 14.9 µg/mL (≈ 18.8 µM) with Enterococcus. Moreover, the figures for the MIC in the data set with Cryptococcus neoformans, in the data set with Staphylococcus aureus and in the data set on Enterococcus were 2.5 µg/mL (≈ 3.16 µM), 20 µg/mL (≈ 25.3 µM) and above 20 µg/mL, respectively. In addition, the result in the data set on Klebsiella pneumoniae, in the data set with Aspergillus fumigatus and in the data set with Candida albicans was inactive.
Consider `CC(C)(C)OC(=O)N[C@@H](Cc1c[nH]c(-c2ccccc2)n1)C(=O)N[C@@H](Cc1c[nH]c2ccccc12)C(=O)N[C@@H](CCCNC(=N)N)C(=O)NCc1ccccc1`, for which, in the data set with Vero, the Activity is above 10 µg/mL. The IC50 in the data set on Cryptococcus neoformans came to 7.93 µg/mL (≈ 10.4 µM). The MIC with Cryptococcus neoformans was above 20 µg/mL. The result with Klebsiella pneumoniae, in the data set on Aspergillus fumigatus and in the data set with Candida albicans was inactive.
Regarding `CC(C)(C)OC(=O)N[C@@H](Cc1c[nH]cn1)C(=O)N[C@@H](Cc1c[nH]c2ccccc12)C(=O)N[C@@H](CCCNC(=N)N)C(=O)NCc1ccccc1` (Boc-His-Trp-Arg-NHBn), the Activity with Vero was above 10 µg/mL. In the data set on Cryptococcus neoformans, the IC50 is above 20 µg/mL. Besides, the result with Klebsiella pneumoniae, in the data set on Aspergillus fumigatus and in the data set on Candida albicans was inactive.
Regarding `Cl.Cl.N=C(N)NCCC[C@H](NC(=O)[C@H](Cc1c[nH]c2ccccc12)NC(=O)[C@@H](N)Cc1c[nH]c(-c2ccccc2)n1)C(=O)NCc1ccccc1`, in the data set with Vero, the Activity was above 10 µg/mL. For the same molecule, the IC50 in the data set with Cryptococcus neoformans worked out at 5.31 µg/mL. Moreover, the MIC with Cryptococcus neoformans came to 10 µg/mL. Also, the result with Klebsiella pneumoniae, in the data set on Aspergillus fumigatus and in the data set with Candida albicans was inactive.
For `COC(=O)[C@H](CCCNC(=N)N)NC(=O)[C@H](Cc1c[nH]c2ccccc12)NC(=O)[C@@H](N)Cc1c[nH]c(-c2ccc(C)cc2)n1.Cl.Cl`, the Activity with Vero is above 10 µg/mL. Further, in the data set on Cryptococcus neoformans, the IC50 stood at 8.98 µg/mL. Besides, the MIC with Cryptococcus neoformans was above 20 µg/mL. Further, the outcome in the data set on Klebsiella pneumoniae, in the data set on Aspergillus fumigatus and in the data set with Candida albicans was inactive.
